From publication PMC2213384 (The Journal of Experimental Medicine, 1998)
Where two headings read alike, the source gives them in different places. Marks after values point to notes of the source that are not given here.

Legend:
[1] = molecular target: QdmC5 peptide (…) (mouse); experiment: SPR
[2] = molecular target: QdmC5 peptide (…) (mouse); experiment: SPR; remark: listed apart in the source
[3] = molecular target: QdmC5 peptide (…) (mouse); experiment: SPR; remark: listed apart in the source
[4] = molecular target: QdmC5 peptide (…) (mouse); experiment: SPR; remark: listed apart in the source
[5] = test system: Qa-1^b; type: binding, mouse; details: for Binding of poly-Gly peptides to Qa-1^b (in words): Table 2 in words, 20 μM; for Blocking of / binding to Qa-1^b at 20 μM (in words): 20 μM competitor
[6] = test system: sM3; experiment: SPR direct binding of sM3 to immobilized QdmC5; details: Fig. 1 B; 0.5 μM sM3, 20 μl at 1 μl/min
[7] = test system: sCD1; experiment: SPR direct binding of sCD1 to immobilized QdmC5; details: data not shown
[8] = Solubility of peptides in running buffer / aqueous solvents; type: physicochemical
Procedure, shortened: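 Solubility was judged for peptides used as competitors in SPR on a Biacore 2000 at 25°C. The running buffer was Hepes-buffered saline, or 2% DMSO in HBS for the hydrophobic leader peptides. Competitors were at 20 μM (poly-Gly series titrated up to 20 μM), co-injected with 0.5 μM soluble Qa-1b at 1 μl/min for 20 min over immobilized QdmC5.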

[9] = test system: Qa-1^b; details: previous finding; ref [6]; cited from earlier work
[10] = molecular target: soluble Qa-1^b/β2-microglobulin dimer (mouse (C57BL/6) | murine) (UniProt P06339); experiment: SPR
UniProt P06339, sequence (P06339 21-357, chain 1 of 2): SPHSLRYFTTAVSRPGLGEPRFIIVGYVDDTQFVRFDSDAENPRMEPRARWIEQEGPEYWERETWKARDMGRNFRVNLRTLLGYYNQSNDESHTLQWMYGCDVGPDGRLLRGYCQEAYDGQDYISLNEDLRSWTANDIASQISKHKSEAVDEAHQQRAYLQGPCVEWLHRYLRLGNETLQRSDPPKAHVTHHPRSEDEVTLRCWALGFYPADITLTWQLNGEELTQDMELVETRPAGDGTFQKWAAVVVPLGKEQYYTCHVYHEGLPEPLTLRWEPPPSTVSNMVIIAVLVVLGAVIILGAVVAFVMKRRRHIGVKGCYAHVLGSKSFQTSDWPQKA
UniProt P06339, sequence (P01887 21-119, chain 2 of 2, further chain): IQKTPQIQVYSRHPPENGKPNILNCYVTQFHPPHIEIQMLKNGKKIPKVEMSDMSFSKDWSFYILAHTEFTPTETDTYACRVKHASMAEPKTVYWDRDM

soluble Qa-1^b/β2-microglobulin dimer (from UniProt P06339 21-357; P01887 21-119) (complex)
RU, binding in the absence of peptide [1]: 230 RU | RU, binding in the absence of peptide [2]: 263 RU | RU, binding in the absence of peptide [3]: 345 RU | RU, binding in the absence of peptide [4]: 276 RU

GMGGGGGLL
Binding of poly-Gly peptides to Qa-1^b (in words) [5]: very little binding

MGAMAPRTL
Blocking of / binding to Qa-1^b at 20 μM (in words) ([5]; Fig. 1 D, 0.5 μM sQa-1^b): failed to bind

AMAPCTLLL [QdmC5]
Binding of soluble protein to immobilized peptide (in words) [6]: failed to bind | Binding of soluble protein to immobilized peptide (in words) [7]: failed to bind

10-mer: Qdm extended by adding a leucine at position 10 (AMAPRTLLLL)
Binding at 200 nM (in words) ([5]; Fig. 1 D, 0.5 μM sQa-1^b, competitor 200 nM): almost no binding | Binding relative to the Qdm nonamer at 20 and 2 μM (in words) ([5]; Fig. 1 D, 0.5 μM sQa-1^b, competitor 20 and 2 μM): decreased binding relative to the nonamer

MAPRTLLLL
Blocking of / binding to Qa-1^b at 20 μM (in words) ([5]; Fig. 1 D, 0.5 μM sQa-1^b): failed to bind

VMSPTVLLL
Solubility in 2% DMSO in HBS ([8]; 2% DMSO in HBS (SPR running buffer)): remained soluble | Solubility in aqueous solvents ([8]; aqueous solvents): not soluble in aqueous solvents

GMGGGGLGL
Binding of poly-Gly peptides to Qa-1^b (in words) [5]: very little binding

AMAPRTLLL [Qdm, reference compound]
Blocking of Qa-1^b binding / binding ability over the titration (in words) ([5]; Fig. 1 D, 0.5 μM sQa-1^b, competitor 200 nM to 20 μM, 1 μl/min for 20 min): completely blocked binding | Binding to Qa-1^b in 2% DMSO (in words) ([5]; Fig. 3 B, running buffer 2% DMSO in HBS): bind Qa-1^b | Affinity of binding to Qa-1^b (in words) [9]: very high affinity

GMGGGGLLL
Blocked binding of sQa-1^b to immobilized QdmC5 peptide ([5]; highest concentration tested (20 μM)): > 50% | Blocking activity at 200 nM (in words) ([5]; titration, 200 nM): none | Blocking activity at 2 μM (in words) ([5]; titration, 2 μM): relatively little blocking activity

B1: Qdm peptide (…) (peptide)
peptide: AMAPRTLLL
RU of sQa-1^b left on immobilised QdmC5 with 20 μM Qdm [10]: 25 RU
